# Active and inactive are the calls of the source. The calls are words filed in the database; no cut-off is given here.
# How the values were obtained:
# MCF7 [1] = test: Cell cycle arrest in human MCF7 cells assessed as accumulation at […] phase after 48 hrs by propidium iodide/RNAse staining-based FACS analysis; type: functional
# MCF7 [2] = test: Induction of apoptosis in human MCF7 cells assessed as apoptotic cells at 3 uM after 48 hrs by annexin V staining-based flow cytometry (reference value: 3.44 %); type: functional
# MCF7 [3] = test: Cell cycle arrest in human MCF7 cells assessed as accumulation at G2-M phase at 2 uM after 24 hrs by propidium iodide/RNAse staining-based FACS analysis (reference value: 8.20 %); type: functional
# MCF7 [4] = test: Induction of apoptosis in human MCF7 cells assessed as increase in p27 expression at 2 uM after 4 to 24 hrs by Western blotting analysis relative to control; type: functional, cell-based
# Method in brief: (§1)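 MCF-7 seeded at 5 × 10⁴/cm² and exposed at 24 h to 2 µM compound for 0, 4, 8, 16 and 24 h. Lysates separated on 12% SDS gels, transferred to nitrocellulose, blocked in 5% milk. Primary antibodies applied overnight at 4 °C, then secondary 1 h at room temperature. Detection by ECL chemiluminescence with β-actin as loading reference.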
# MCF7 [5] = test: Cytotoxicity against human MCF7 cells assessed as reduction in cell viability at 1 uM after 3 days by SRB assay relative to control; type: functional
# Method in brief: (§2)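 MCF-7 seeded at high density (5 × 10⁴/cm²) and treated at 24 h with compound for 3 days, with or without 20 mM NAC. Viable cells quantified by sulforhodamine B staining, OD 492 nm. Viability reduction expressed versus untreated controls.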
# SW480 = test: Cytotoxicity against human SW480 cells after 3 days by SRB assay; type: functional, cell-based; details: SW480, 72 h
# Method in brief: (§3)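 Cells seeded at 5 × 10³ cells/cm² in quadruplicate and, after 24 h, treated with increasing concentrations for 3 days. Compounds diluted from DMSO stock, final DMSO <0.1% v/v. Cells were fixed with cold 10% TCA, stained with 0.4% sulforhodamine B in 1% acetic acid, and dye solubilised in 10 mM Tris-base pH 10.5. OD read at 492 nm. IC50 obtained by linear interpolation on a semi-log dose-response curve.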
# Mus musculus = test: Toxicity in C57BL/6 mouse allografted with mouse E0771 cells assessed as diarrhea at 5 to 15 mg/kg, po; type: organism-based; parameters: dose 5-15 mg/kg, route oral; details: in vivo
# Method in brief: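 C57BL/6 mice (10 per group) injected subcutaneously in the right side with 1 × 10⁶ E0771 cells. At day 9, with tumours at 75 mm³, mice were randomised to oral vehicle (1% methylcellulose) or 5, 10 or 15 mg/kg on six occasions. Animals were monitored to day 42 for survival and for signs of toxicity such as hair loss or diarrhoea.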
# T47D = test: Cytotoxicity against human T47D cells after 3 days by SRB assay; type: functional, cell-based; details: 72 h; method in brief: as §3
# MCF7 [6] = test: Cell cycle arrest in human MCF7 cells assessed as accumulation at G0-G1 phase after 24 hrs by propidium iodide/RNAse staining-based FACS analysis; type: functional
# MCF7 [7] = test: Induction of apoptosis in human MCF7 cells assessed as reduction in cyclin D1 protein expression at 2 uM after 4 hrs by Western blotting analysis relative to control; type: functional; parameters: scale not given: the % may be the effect or the level left; method in brief: as §1
# [8] = Therapeutic index, ratio of IC50 for human MCF10A cells to IC50 for human MCF7 cells; type: cell-based, MCF-10A; details: MCF10A cells versus MCF7 cells, read-out: Ratio IC50
# [9] = Therapeutic index, ratio of IC50 for human CCD-18Co cells to IC50 for human HT-29 cells; type: cell-based; details: CCD-18Co cells versus HT-29 cells, read-out: Ratio IC50
# MCF7 [10] = test: Cell cycle arrest in human MCF7 cells assessed as accumulation at S phase at 2 uM after 24 hrs by propidium iodide/RNAse staining-based FACS analysis (reference value: 49.46 %); type: functional
# [11] = Therapeutic index, ratio of IC50 for human CCD-18Co cells to IC50 for human T84 cells; type: cell-based, T84; CCD-18Co; details: CCD-18Co cells versus T84 cells, read-out: Ratio IC50
# MCF7 [12] = test: Cytotoxicity against human MCF7 cells at 1 to 3 uM after 3 days by SRB assay in presence of NAC; type: functional, cell-based; method in brief: as §2
# [13] = Therapeutic index, ratio of IC50 for human MCF10A cells to IC50 for human MDA-MB-231 cells; type: cell-based, MCF-10A; details: MCF10A cells versus MDA-MB-231 cells, read-out: Ratio IC50
# [14] = Therapeutic index, ratio of IC50 for human CCD-18Co cells to IC50 for human SW480 cells; type: cell-based; details: CCD-18Co cells versus SW480 cells, read-out: Ratio IC50
# [15] = Therapeutic index, ratio of IC50 for human CCD-18Co cells to IC50 for human RKO cells; type: cell-based; details: CCD-18Co cells versus RKO cells, read-out: Ratio IC50
# MCF7 [16] = test: Cytotoxicity against human MCF7 cells assessed as reduction in cell viability at 3 uM after 3 days by SRB assay relative to control; type: functional; method in brief: as §2
# MCF7 [17] = test: Cell cycle arrest in human MCF7 cells assessed as accumulation at G0-G1 phase at 2 uM after 24 hrs by propidium iodide/RNAse staining-based FACS analysis (reference value: 42.34 %); type: functional
# MCF7 [18] = test: Induction of apoptosis in human MCF7 cells assessed as reduction in c-myc expression at 2 uM after 16 hrs by Western blotting analysis relative to control; type: functional; parameters: scale not given: the % may be the effect or the level left; method in brief: as §1
# MCF7 [19] = test: Induction of apoptosis in human MCF7 cells assessed as apoptotic cells at 2 uM after 48 hrs by annexin V staining-based flow cytometry (reference value: 3.44 %); type: functional
# MCF7 [20] = test: Induction of apoptosis in human MCF7 cells assessed as increase in total p53 expression level at 2 uM after 4 to 24 hrs by Western blotting analysis relative to control; type: functional, cell-based; method in brief: as §1
# RKO = test: Cytotoxicity against human RKO cells after 3 days by SRB assay; type: functional, cell-based; details: 72 h; method in brief: as §3
# MCF7 [21] = test: Induction of apoptosis in human MCF7 cells assessed as increase in E-cadherin expression at 1 to 2 uM after 48 hrs by FACS analysis; type: functional, cell-based
# Method in brief: (§4)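 MCF-7 seeded at 5 × 10⁴/cm² and treated at 24 h with 1 or 2 µM compound for 48 h. Labelled with fluorochrome-conjugated anti-E-cadherin or anti-β-catenin antibody for 30 min at 4 °C in the dark, washed in PBS. Mean fluorescence intensity measured by FACScan flow cytometry.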
# MCF7 [22] = test: Induction of apoptosis in human MCF7 cells assessed as increase in PARP cleavage at 2 uM after 4 to 24 hrs by Western blotting analysis relative to control; type: functional, cell-based; method in brief: as §1
# MCF7 [23] = test: Induction of apoptosis in human MCF7 cells assessed as apoptotic cells at 1 uM after 48 hrs by annexin V staining-based flow cytometry (reference value: 3.44 %); type: functional
# MCF7 [24] = test: Cytotoxicity against human MCF7 cells assessed as reduction in cell viability after 3 days by SRB assay; type: functional, cell-based; method in brief: as §2
# HT-29 = test: Cytotoxicity against human HT-29 cells after 3 days by SRB assay; type: functional, cell-based; details: HT-29, 72 h; method in brief: as §3
# MCF7 [25] = test: Induction of apoptosis in human MCF7 cells assessed as late apoptotic cells at 1 uM after 48 hrs by annexin V staining-based flow cytometry (reference value: 3.24 %); type: functional
# MCF7 [26] = test: Induction of apoptosis in human MCF7 cells assessed as increase in beta-cadenin expression at 1 to 2 uM after 48 hrs by FACS analysis; type: functional, cell-based; method in brief: as §4
compound,measurement,setting,value
C=C1CC[C@@H]2[C@](C)(CCC[C@]2(C)C(=O)OC)[C@H]1Cc1c(C)ccc2c1C(=O)C=CC2=O,Activity,MCF7 [1],Dose-dependent effect
same,Activity,MCF7 [2],57.8%
same,Activity,MCF7 [3],19.25%
same,Activity,MCF7 [4],Active
same,viability,MCF7 [5],90.21%
same,IC50,SW480,920 nM
same,Activity,Mus musculus,Non-toxic
same,IC50,T47D,630 nM
same,Activity,MCF7 [6],Dose-dependent effect
same,Activity,MCF7 [7],80%
same,selectivity ratio,[8],9
same,selectivity ratio,[9],0.17
same,Activity,MCF7 [10],29.15%
same,selectivity ratio,[11],0.59
same,Activity,MCF7 [12],inactive
same,selectivity ratio,[13],6.85
same,selectivity ratio,[14],0.36
same,selectivity ratio,[15],0.56
same,viability,MCF7 [16],23.26%
same,Activity,MCF7 [17],66.6%
same,Activity,MCF7 [18],50%
same,Activity,MCF7 [19],29.13%
same,Activity,MCF7 [20],Active
same,IC50,RKO,590 nM
same,Activity,MCF7 [21],Active
same,Activity,MCF7 [22],Active
same,Activity,MCF7 [23],11.07%
same,Activity,MCF7 [24],Dose-dependent effect
same,IC50,HT-29,1970 nM
same,Activity,MCF7 [25],9.63%
same,Activity,MCF7 [26],Active

# Reference: ChEMBL document CHEMBL3259621, “Novel merosesquiterpene exerts a potent antitumor activity against breast cancer cells in vitro and in vivo” (Eur J Med Chem, 2014)
